Compounds with a hit are over-represented: about 1.4% of the library has one in this group of screens.
MT1-MMP act inh: blocks activation of human MT1-MMP; P50281; HT1080 RFP-PRO-GFP cells, GFP/RFP ratio fluorescence, overnight; percent of plate control window, DMSO zero; GFP/RFP ratio change, % at 20 µM; 360,000 tested, 0.061% active;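 active = GFP/RFP ratio change of at least 30% with cell ATP level not reduced by more than half and red fluorescence within 50% of control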
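Assay system: HT1080 RFP-PRO-GFP cells. Benchmarks: DMSO vehicle wells and RFP-L50D-GFP reporter cell wells. Times: overnight cell settling, then overnight compound exposure, 37 °C, 5% CO2. Compound: 20 µM single dose, 1% DMSO. Read-out basis: GFP/RFP fluorescence ratio.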
SKN-1 inh: C. elegans SKN-1 inhibition; C. elegans VP596 Pgst-4::GFP/RFP ratio, acrylamide-induced, 24 h; inhibition, % at 21.8 µM; 360,000 tested, 0.49% active; AID 624304;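 active = interference check ratio from 0.5 to 1.5 plus GFP to RFP signal ratio inhibition reaching or exceeding a fixed threshold, cut at about 30% in these data, passing the limit was not always enough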
iPSC survival up: increases survival of single human iPS cells. hiPSC single-cell survival, ATPlite luminescence; 100% = ROCK inhibitor wells, 0% = DMSO. survival enhancement, % at 20 µM. 360,000 tested, 0.044% active. AID 602274; in the data active = survival enhancement above about 18%;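 note: cells exposed to compounds for 16 hours before the ATP read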
NRP1-CendR mod: alters CendR peptide binding to human NRP-1 | O14786 | inhibition, % at 25 µM | FAM-RPARPAR peptide binding to NRP-1, fluorescence polarization | 360,000 tested, 0.85% active | AID 602438;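 active = inhibition or corrected inhibition above about 18%, plus a signal ratio from 0.5 to 1.5, limit read from the data, passing the limit was not always enough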
Target sequence (O14786 whole entry, looked up): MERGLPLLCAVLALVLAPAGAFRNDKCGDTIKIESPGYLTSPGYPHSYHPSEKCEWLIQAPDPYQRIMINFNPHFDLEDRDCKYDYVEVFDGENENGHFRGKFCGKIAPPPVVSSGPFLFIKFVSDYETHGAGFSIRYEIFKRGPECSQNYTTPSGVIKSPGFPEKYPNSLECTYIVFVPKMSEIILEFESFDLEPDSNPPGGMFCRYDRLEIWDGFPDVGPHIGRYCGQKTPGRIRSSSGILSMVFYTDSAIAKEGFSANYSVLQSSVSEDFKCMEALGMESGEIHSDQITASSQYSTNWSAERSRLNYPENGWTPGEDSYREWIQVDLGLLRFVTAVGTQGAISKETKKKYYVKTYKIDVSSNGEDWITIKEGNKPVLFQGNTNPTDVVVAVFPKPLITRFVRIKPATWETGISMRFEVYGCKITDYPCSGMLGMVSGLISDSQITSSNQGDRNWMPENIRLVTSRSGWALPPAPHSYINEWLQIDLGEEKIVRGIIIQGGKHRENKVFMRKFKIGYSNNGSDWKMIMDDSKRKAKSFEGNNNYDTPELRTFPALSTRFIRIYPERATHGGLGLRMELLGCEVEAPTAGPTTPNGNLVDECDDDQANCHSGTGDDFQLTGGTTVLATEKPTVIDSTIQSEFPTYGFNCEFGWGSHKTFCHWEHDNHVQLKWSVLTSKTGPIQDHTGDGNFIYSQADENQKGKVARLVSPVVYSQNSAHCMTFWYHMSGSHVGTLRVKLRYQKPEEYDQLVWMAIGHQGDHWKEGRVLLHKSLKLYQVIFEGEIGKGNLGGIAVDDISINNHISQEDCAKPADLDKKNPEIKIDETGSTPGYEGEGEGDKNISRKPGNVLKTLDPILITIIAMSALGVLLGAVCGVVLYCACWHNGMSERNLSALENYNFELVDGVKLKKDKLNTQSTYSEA
Starred values were filed as active, the others as inactive.

SMILES	MT1-MMP act inh	SKN-1 inh	iPSC survival up	NRP1-CendR mod
O=C1CCC/C=C\C[C@@H](CC(=O)N(CCO)Cc2ccccc2)C(=O)N2CCC[C@H]2CO1	4	-3	0	28*
COC(=O)C1=C(C)N(CCCC(=O)O)C(=O)NC1c1ccc(OC)cc1 (stereo not drawn)	-2	-11	-1	12
CN(C(=O)COc1ccccc1)c1nnc(C23CC4CC(CC(C4)C2)C3)s1	-3	2	2	19*
COc1cc(C(=O)NCCC(=O)NCCCN2CCCCC2C)cc(OC)c1OC (stereo not drawn)	-1	1	-1	-1
O=C(C[C@@H]1C/C=C\C[C@H](NC(=O)OCC2c3ccccc3-c3ccccc32)C(=O)OC[C@H]2CCCN2C1=O)N[C@@H](CO)Cc1ccccc1	-3	-26	-3	-4
CCC(C)[C@H](NC(=O)Nc1ccc(S(N)(=O)=O)cc1)C(=O)O (stereo partly drawn)	1	1	0	0
COc1ccc(C(C(=O)NC2CCCC2)N(C(=O)c2snc(C(N)=O)c2N)c2cc(C)ccc2OC)cc1OC (stereo not drawn)	-5	9	-1	-1
N/C(=N\N=C/c1ccc(Br)cc1)N/N=C\c1ccc(Br)cc1	6	26	1	3
CN1C(=O)c2oc3ccccc3c(=O)c2C1c1ccccn1 (stereo not drawn)	0	8	-3	33*
O=C(/C=C/c1ccco1)Nc1ccc(CN2CCOCC2)cc1	1	14	0	10
Cc1ccc(S(=O)(=O)/N=S(/C)c2ccccc2)cc1 (stereo not drawn)	2	0	-2	32*
O=C(/C=C/c1ccc(Cl)cc1Cl)Nc1ccc(CN2CCOCC2)cc1	-1	47*	-1	0
COc1ccc(NS(=O)(=O)c2ccc3c(c2)n(C)c(=O)n3C)cc1	1	37*	0	-4
S=P(c1ccc(N2CCOCC2)cc1N1CCOCC1)(N1CCOCC1)N1CCOCC1	0	44*	0	11
CCC1CSC(Nc2ccc(C(=O)/C=C/c3cccc(C)c3)cc2)=N1 (stereo not drawn)	-10	54*	-2	-10
O=C(CSc1ncn[nH]1)Nc1ccc(Cl)c(Cl)c1	2	44*	-2	3
Cc1ccc(S(=O)(=O)N2CCOCC2)cc1NC(=O)COC(=O)Cn1c(C)csc1=O	0	14	2	10
O=[N+]([O-])c1ccc(CN2CCN(c3ccccc3)CC2)o1	2	-20	-1	28*
COc1ccc2oc(=O)c(/C(N)=N/NC(=O)c3ccncc3)cc2c1	-3	38*	-1	-10
CCCCOc1ccc(S(=O)(=O)N2CCN(C)CC2)cc1	-1	-6	1	26*
CCn1cc(C(=O)N2CCc3ccccc32)c(=O)c2cc(S(=O)(=O)N3CCCC3)ccc21	-2	1	-1	-7
O=C(Nc1ccccc1F)C1CCN(C(=O)NC2CCCCC2)CC1	0	2	0	3
COCCNC(=O)C(c1ccc(C)o1)N(Cc1ccc(F)cc1)C(=O)Cn1nnc2ccccc21 (stereo not drawn)	-6	7	3	-6
CC1Cc2ccccc2N1C(=O)CSc1nnc2c(n1)[nH]c1ccc(F)cc12 (stereo not drawn)	-4	2	0	22*
COc1ccc(OC)c(NC(=O)Nc2ccc(O)c3ccccc23)c1	0	13	1	25*
SMILES	MT1-MMP act inh	SKN-1 inh	iPSC survival up	NRP1-CendR mod
O=C(Cn1cnc2c(NC(=O)OCc3ccccc3)ncnc21)NCCN1CCOCC1	4	7	-1	29*
O=C(OCn1nnc2ccccc2c1=O)c1ccc(O)cc1	0	8	-1	10
Cc1ccc(C(=O)OCC(=O)c2ccccc2)cc1	-1	12	0	7
CCOC(=O)c1c(C)[nH]c(C)c1C(=O)CN1C(=O)NC2(CCCCCC2)C1=O	7	-10	0	1
O=C(O)C(CCC(C(=O)O)c1ccccc1)c1ccccc1 (stereo not drawn)	0	-2	7	23
O=C(O)C1C(C(=O)Nc2ccc(Cl)cc2)C2C=CC1C21CC1 (stereo not drawn)	4	9	0	28*
O=C(O)CCNC(=O)c1ccc(NC(=O)C(c2ccccc2)c2ccccc2)cc1	8	13	0	16
Cc1csc(SC(C)C(=O)NCc2ccc3c(c2)OCO3)n1 (stereo not drawn)	-1	-5	0	26*
O=C(CCN1CCN(c2ccccc2)CC1)NNC(=O)Cc1c(F)cccc1Cl	7	-12	1	-4
Cc1cc(NC(=O)COC(=O)c2ccc(NS(=O)(=O)c3ccc(C)c(C)c3)cc2)no1	0	9	-1	3
O=C(Cc1ccccc1)Nc1ccc2[nH]ncc2c1	-5	-13	2	8
Cc1ccc([C@@H]2C[C@H]3[C@@H](CN2S(=O)(=O)c2ccc(C)cc2)C(=O)C[C@@H](c2ccc(Cl)cc2)N3S(=O)(=O)c2ccc(C)cc2)cc1	-2	11	-4	-9
Cc1ccnc(NC(=O)c2c(-c3ccccc3Cl)noc2C)c1	-3	10	-1	5

Source: PubChem
